Results from ChEMBL document CHEMBL5034049, “Flavonol-Based Carbon Monoxide Delivery Molecule with Endoplasmic Reticulum, Mitochondria, And Lysosome Localization” (ACS Med Chem Lett, 2022).
The source made the active and inactive calls. The rule behind the calls is not given here.

Experiments:
A549 [1] = assay: Cytotoxicity against human A549 cells assessed as reduction in cell viability incubated for 24 hrs under dark condition by MTT assay; format: cell-based; conditions: A549, 24 h
A549 [2] = assay: Cytotoxicity against human A549 cells assessed as inhibition of cell viability preincubated under visible light-induced CO release condition for 1 hr followed by incubation with drug for 23 hrs by MTT assay; format: functional, cell-based
[3] = Drug uptake in human HFL1 cells at 1 uM after 4 hrs by Hoechst 33258 staining based fluorescence microscopic analysis; format: ADME, cell-based; conditions: hfl1, 4 h
RAW264.7 [4] = assay: Cytotoxicity against mouse RAW264.7 cells assessed as reduction in cell viability incubated for 24 hrs under dark condition by MTT assay; format: cell-based; conditions: RAW264.7, 24 h
A549 [5] = assay: Cytotoxicity against human A549 cells assessed as reduction in cell viability up to 100 uM incubated for 24 hrs under dark condition by MTT assay; format: cell-based; conditions: a549, 24 h
HFL1 [6] = assay: Cytotoxicity against human HFL1 cells assessed as reduction in cell viability up to 100 uM incubated for 24 hrs under dark condition by MTT assay; format: cell-based; conditions: hfl1, 24 h
[7] = Drug uptake in mouse RAW264.7 cells at 5 uM after 4 hrs by Hoechst 33258 staining based fluorescence microscopic analysis; format: ADME, cell-based; conditions: raw264.7, 4 h
[8] = Drug uptake in endoplasmic reticulum of human A549 cells at 25 uM measured after 1 hr by ER-Tracker Red based confocal microscopic analysis; format: ADME; conditions: a549, 1 h
How it was run: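 A549 cells treated 1 h at 25 μM (vehicle 0.4% DMSO), then counterstained with Hoechst 33342 and ER-Tracker Red. Imaged by confocal microscopy. Overlap given as Pearson's colocalization coefficient, mean ± SEM over 27 cells examined individually across three separate experiments. Line intensity profiles of regions of interest taken over 20 μm.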

[9] = Drug uptake in mitochondria of human A549 cells at 25 uM measured after 1 hr by MitoTracker Deep Red based confocal microscopic analysis; format: ADME; conditions: a549, 1 h
[10] = Drug uptake in lysosome of human A549 cells at 25 uM measured after 1 hr by LysoTracker Red based confocal microscopic analysis; format: ADME, subcellular; conditions: a549, 1 h
RAW264.7 [11] = assay: Antiinflammatory activity against LPS-stimulated mouse RAW264.7 cells assessed as inhibition of TNF-alpha production at 40 nM incubated for 10 hrs under dark conditions followed by LPS stimulation for 1 hr by ELISA; format: functional, cell-based; conditions: time 11.0 hrs
How it was run: (§1)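 TNF-α suppression in RAW 264.7 macrophages challenged with LPS. Dark and illuminated treatments run as independent experiments. Mean ± SEM from three independent experiments, compared with the LPS positive control and with the matching non-illuminated treatment.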

[12] = Drug uptake in human A549 cells assessed as clustering of emission at 1 uM after 1 hr by confocal microscopy; format: ADME, cell-based; conditions: a549, 1 h
How it was run: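 A549 cells exposed 1 h at 1 μM with a media control. Hoechst nuclear counterstain. Confocal imaging at 63×, compound emission read in the green channel.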

RAW264.7 [13] = assay: Antiinflammatory activity against LPS-stimulated mouse RAW264.7 cells assessed as inhibition of TNF-alpha production incubated for 4 hrs followed by illumination with blue LED array for 1 hr and later incubated for 6 hrs under dark conditions followed by LPS stimulation for 1 hr by ELISA; format: functional, cell-based; conditions: time 12.0 hrs; how it was run: as §1
[14] = Drug uptake in human A549 cells at 1 uM after 4 hrs by Hoechst 33342 staining based fluorescence microscopic analysis; conditions: a549, 4 h
RAW264.7 [15] = assay: Cytotoxicity against mouse RAW264.7 cells assessed as reduction in cell viability up to 100 uM incubated for 24 hrs under dark condition by MTT assay; format: cell-based; conditions: raw264.7, 24 h
HFL1 [16] = assay: Cytotoxicity against human HFL1 cells assessed as reduction in cell viability incubated for 24 hrs under dark condition by MTT assay; format: cell-based; conditions: HFL1, 24 h

Row | SMILES | IC50 (A549 [1]) | IC50 (A549 [2]) | IC50 (RAW264.7 [4]) | Activity (A549 [5]) | Activity (HFL1 [6]) | Activity (RAW264.7 [13]) | Activity (RAW264.7 [15]) | further results
1 | O=C(NCC[P+](c1ccccc1)(c1ccccc1)c1ccccc1)c1ccc(-c2oc3cc4ccccc4cc3c(=O)c2O)cc1 | 14.1 µM | 4.6 µM | – | – | – | – | – | –
2 | CCN(CC)c1ccc(-c2oc3cc4ccccc4cc3c(=O)c2O)cc1 | > 100 µM | 10.7 µM | 67.2 µM | Non-Toxic | Non-Toxic | Active | – | Drug uptake [3]: Active; Drug uptake [7]: Active; Drug uptake [8]: Active; Drug uptake [9]: Active; Drug uptake [10]: Active; Activity (RAW264.7 [11]): Active; Drug uptake [12]: Active; Drug uptake [14]: Active
3 | O=C(Oc1cc2ccccc2cc1C(=O)O)c1ccccc1 | – | – | – | Non-Toxic | Non-Toxic | – | Non-Toxic | –
4 | CCN(CC)c1ccc(C(=O)Oc2cc3ccccc3cc2C(=O)O)cc1 | – | – | – | Non-Toxic | Non-Toxic | – | Non-Toxic | –
5 | O=c1c(O)c(-c2ccccc2)oc2cc3ccccc3cc12 | 80.2 µM | 76.1 µM | 47.7 µM | – | – | Active | – | IC50 (HFL1 [16]): 65.1 µM
